Data on 18 molecules can be found in ChEMBL document CHEMBL3525975, “Acetylenic linkers in lead compounds: a study of the stability of the propargyl-linked antifolates” (Drug Metab Dispos, 2012).

The structures appear in SMILES notation. In brackets after ≈: the same amount, converted by molar mass.

A short description of series [1]: Stability in pH 7.4 simulated intestinal fluid at 5 ug/ml after 24 hrs at 37 degC by reverse phase HPLC method. Type of series: ADME. The following applies: simulated gi fluid, pH 7.4, 24 h. Summed up:
(§1)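 Compounds incubated 24 h at 37°C in the stated fluid containing 200 μg/ml HPMC. Samples taken before and after incubation, quenched with equal volume ice-cold ACN, centrifuged and the supernatant run on reversed-phase HPLC. Stability = AUC after / AUC before incubation.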

Series [2] in a line: Drug metabolism in mouse liver microsomes assessed as 4-(3-(3-(2,4-diamino-6-ethylpyrimidin-5-yl)prop-2-ynyl)-4-methoxyphenyl)pyridine 1-oxide formation at 10 ug/ml by LC-MS/MS method. Type of series: ADME. Summed up: (§2)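 Compound at 10 μg/ml incubated 2 h with mouse liver microsomes (0.5 mg/ml protein, 37°C) in 0.1 M potassium phosphate pH 7.4 with 200 μg/ml HPMC and an NADPH-regenerating system. Controls were DMSO alone and reactions quenched with ACN immediately after adding microsomes. Reactions were stopped with equal volume ice-cold ACN, centrifuged, solid-phase purified and analysed by LC-MS/MS. Metabolite share = metabolite AUC / total metabolite AUC in the same injection.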
Background: Liver microsomes are vesicles of endoplasmic reticulum, rich in cytochrome P450 enzymes.

Series [3] is described as follows: Drug metabolism in mouse liver microsomes assessed as 2-(3-(2,4-diamino-6-ethylpyrimidin-5-yl)prop-2-ynyl)-4-(pyridin-4-yl)phenol formation at 10 ug/ml by LC-MS/MS method. Type of series: ADME. Summed up:
as §2

A short description of series [4]: Stability in mouse liver microsomes assessed as parent compound remaining at 5 ug/ml after 1 hr at 37 degC by reverse phase HPLC method. Type of series: ADME. Particulars: read-out: Stability. A digest of the protocol:
(§3)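 Mouse liver microsomes (0.5 mg/ml) in 0.1 M potassium phosphate pH 7.4 with 200 μg/ml HPMC, 37°C. NADPH-regenerating system: 1.3 mM NADP+, 3.3 mM glucose 6-phosphate, 0.5 U/ml G6P dehydrogenase, 3.3 mM MgCl2. Final compound concentration 5 μg/ml; start by adding microsomes. Controls: DMSO, and compound without microsomes. Quench with ice-cold ACN, solid-phase cleanup, reversed-phase HPLC. Result is percent parent remaining vs pre-incubation. Half-life from the single time point, assuming first-order kinetics.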

Series [5] can be described thus: Half life in mouse liver microsomes at 5 ug/ml at 37 degC by reverse phase HPLC method. Type of series: ADME. A digest of the protocol:
as §3

Series [6] in a line: Drug metabolism in mouse liver microsomes assessed as demethylation at 5 ug/ml after 1 hr at 37 degC by reverse phase HPLC method. The format is ADME.
Series [7] is described as follows: Stability in pH 1.2 simulated gastric fluid at 5 ug/ml after 24 hrs at 37 degC by reverse phase HPLC method. The following applies: simulated gi fluid, pH 1.2, 24 h. Type of series: ADME. A digest of the protocol: as §1
Series [8] can be described thus: Stability in water at 5 ug/ml after 24 hrs at 37 degC by reverse phase HPLC method. Type of series: physicochemical. The following applies: buffer. A digest of the protocol: as §1
Series [9] is described as follows: Drug metabolism in mouse liver microsomes assessed as 4-(3-(4-(2,4-diamino-6-ethylpyrimidin-5-yl)but-3-yn-2-yl)-5-methoxyphenyl)pyridine 1-oxide formation at 10 ug/ml by LC-MS/MS method. The format is ADME. Summed up: as §2
Series [10] in a line: Drug metabolism in mouse liver microsomes assessed as 3-(4-(2,4-diamino-6-ethylpyrimidin-5-yl)but-3-yn-2-yl)-5-(pyridin-4-yl)phenol formation at 10 ug/ml by LC-MS/MS method. Type of series: ADME. Summed up: as §2
In series [11] the test system is Liver. The series can be described thus: Drug level in mouse liver microsomes treated with 10 ug/ml 6-ethyl-5-(3-(2-methoxy-5-(pyridin-4-yl)phenyl)but-1-ynyl)pyrimidine-2,4-diamine by LC-MS/MS method. The format is ADME. Summed up: as §2
In another series the target is Dihydrofolate reductase (Staphylococcus aureus, UniProt P0A017). The series can be described thus: Inhibition of Staphylococcus aureus DHFR assessed as reduction in rate of NADPH consumption. A digest of the protocol: (§4)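 DHFR activity followed as NADPH consumption at 340 nm over 5 min. Pure enzyme at limiting concentration, 100 μM NADPH, 1 mM dihydrofolate. Buffer: 50 mM KCl, 10 mM 2-mercaptoethanol, 0.5 mM EDTA, 1 mg/ml BSA. Run in triplicate.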

The nature of series [12]: Kinetic solubility of the compound. Type of series: physicochemical. The following applies: read-out: Kinetic_solubility. Summed up:
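20 or 40 mM DMSO stocks diluted into filtered water with or without 200 μg/ml methylcellulose. Centrifuged, held 30 min at room temperature, then reversed-phase HPLC (50% ACN / 50 mM potassium phosphate pH 7.0, isocratic). Solubility taken as the highest concentration where absorbance stays linear with log concentration.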

In series [13] the test system is Liver. The series can be described thus: Drug level in mouse liver microsomes treated with 10 ug/ml 6-ethyl-5-(3-(3-methoxy-5-(pyridin-4-yl)phenyl)prop-1-ynyl)pyrimidine-2,4-diamine by LC-MS/MS method. Type of series: ADME. A digest of the protocol: as §2
The subject of the next series is Staphylococcus aureus. The series can be described thus: Antimicrobial activity against Staphylococcus aureus. The format is functional.
The subject of series [14] is Liver. The series can be described thus: Drug level in mouse liver microsomes treated with 10 ug/ml 6-ethyl-5-(3-(3-methoxy-5-(pyridin-4-yl)phenyl)but-1-ynyl)pyrimidine-2,4-diamine by LC-MS/MS method. Type of series: ADME. Summed up: as §2
Series [15] deals with Liver. The series can be described thus: Drug level in mouse liver microsomes treated with 10 ug/ml 6-ethyl-5-(3-(2-methoxy-5-(pyridin-4-yl)phenyl)prop-1-ynyl)pyrimidine-2,4-diamine by LC-MS/MS method. The format is ADME. Summed up: as §2
The test system of series [16] is Liver. The series can be described thus: Drug level in mouse liver microsomes treated with 10 ug/ml 5-(3-(3-methoxy-5-(pyridin-4-yl)phenyl)but-1-ynyl)-6-methylpyrimidine-2,4-diamine by LC-MS/MS method. Type of series: ADME. A digest of the protocol:
as §2

Series [17] is described as follows: Drug metabolism in mouse liver microsomes assessed as 4-(3-(4-(2,4-diamino-6-ethylpyrimidin-5-yl)but-3-yn-2-yl)-4-methoxyphenyl)pyridine 1-oxide formation at 10 ug/ml by LC-MS/MS method. Type of series: ADME. Summed up:
as §2

Series [18] can be described thus: Drug metabolism in mouse liver microsomes assessed as 2-(4-(2,4-diamino-6-ethylpyrimidin-5-yl)but-3-yn-2-yl)-4-(pyridin-4-yl)phenol formation at 10 ug/ml by LC-MS/MS method. Type of series: ADME. A digest of the protocol: as §2
Series [19] is described as follows: Drug metabolism in mouse liver microsomes assessed as 3-(4-(2,4-diamino-6-methylpyrimidin-5-yl)but-3-yn-2-yl)-5-(pyridin-4-yl)phenol formation at 10 ug/ml by LC-MS/MS method. The format is ADME. A digest of the protocol: as §2
Series [20] in a line: Drug metabolism in mouse liver microsomes assessed as 4-(3-(4-(2,4-diamino-6-methylpyrimidin-5-yl)but-3-yn-2-yl)-5-methoxyphenyl)pyridine 1-oxide at 10 ug/ml by LC-MS/MS method. The format is ADME. Summed up: as §2
Series [21] can be described thus: Inhibition of Candida glabrata DHFR. More on the design: species or system Nakaseomyces glabratus. A digest of the protocol:
as §4

Dihydrofolate reductase, sequence (P0A017 whole entry): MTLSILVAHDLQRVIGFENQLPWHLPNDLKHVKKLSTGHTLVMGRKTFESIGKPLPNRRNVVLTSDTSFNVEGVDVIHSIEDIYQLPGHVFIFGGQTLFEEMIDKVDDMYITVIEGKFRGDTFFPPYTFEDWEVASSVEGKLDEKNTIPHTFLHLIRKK

By half-life is commonly meant the time in which the quantity being followed falls by half. In the case of `CCc1nc(N)nc(N)c1C#CCc1cc(-c2ccncc2)ccc1OC`, the Stability result in [1], in series [7] and in series [8] was “Stable” each time. Moreover, the results for the Drug metabolism result in [2], in series [3] and in [6] were “metabolite_detected”, “metabolite_detected” and 19.7%, respectively. Also, in [4], the remaining at 1 h, 5 ug/ml amounted to 26.5%. The half-life at 5 ug/ml in series [5] is 31 min.

Turning to `CCc1nc(N)nc(N)c1C#CC(C)c1cc(OC)cc(-c2ccncc2)c1` (configuration not stated), the Stability result in series [1], in [7] and in series [8] was “Stable” in each case. For the same molecule, the results for the Drug metabolism result in [9], in series [10] and in series [6] were “metabolite_detected”, “metabolite_detected” and 28%, respectively. In series [4], the remaining at 1 h, 5 ug/ml stood at 29.2%. In addition, the half-life at 5 ug/ml in [5] amounted to 34 min.

One may read the IC50 as the concentration needed to halve the response being measured. For `CCc1nc(N)nc(N)c1C#CC(C)c1cc(-c2cc[n+]([O-])cc2)ccc1OC` (configuration not stated), in the series on Liver [11], the Drug metabolism result was “metabolite_detected”. Also, at Dihydrofolate reductase, the IC50 is 45 nM.

`CCc1nc(N)nc(N)c1C#CC(C)c1cc(OC)cc(N2CCOCC2)c1` (configuration not stated): the IC50 on Dihydrofolate reductase is 26 nM. Further, the solubility kinetic in [12] is > 80 µg/mL.

As to `COc1cc(C(C)C#Cc2c(C)nc(N)nc2N)cc(N2CCOCC2)c1` (configuration not stated), in series [12], the solubility kinetic was > 80 µg/mL.

Take `CCc1nc(N)nc(N)c1C#CCc1cc(O)cc(-c2ccncc2)c1`: the Drug metabolism result in the series with Liver [13] was “metabolite_detected”.

By MIC is commonly meant the lowest concentration found to suppress growth. On to `COc1cc(-c2ccccc2)cc(C(C)C#Cc2c(C)nc(N)nc2N)c1` (configuration not stated), for which, on Dihydrofolate reductase, the IC50 came out at 61 nM. Moreover, the MIC against Staphylococcus aureus was 0.72 µg/mL (≈ 2.01 µM). Besides, in [12], the solubility kinetic was 20 µg/mL (≈ 55.8 µM).

With `CCc1nc(N)nc(N)c1C#CC(C)c1cc(OC)cc(-c2cc[n+]([O-])cc2)c1` (configuration not stated), the Drug metabolism entry in the series on Liver [14] is given as “metabolite_detected”.

As to `CCc1nc(N)nc(N)c1C#CCc1cc(-c2ccncc2)ccc1O`, in the series with Liver [15], the Drug metabolism result was “metabolite_detected”.

`Cc1nc(N)nc(N)c1C#CC(C)c1cc(O)cc(-c2ccncc2)c1` (configuration not stated): in the series with Liver [16], the Drug metabolism result is reported as “metabolite_detected”.

For the molecule `CCc1nc(N)nc(N)c1C#CC(C)c1cc(O)cc(-c2ccncc2)c1` (configuration not stated), in the series on Liver [14], the Drug metabolism entry is given as “metabolite_detected”.

Turning to `CCc1nc(N)nc(N)c1C#CC(C)c1cc(-c2ccncc2)ccc1OC` (configuration not stated), the Drug metabolism result in [17] and in series [18] was “metabolite_detected” in each case. Also, the half-life at 5 ug/ml in series [5] was determined as 65 min.

Take `COc1cc(-c2ccncc2)cc(C(C)C#Cc2c(C)nc(N)nc2N)c1` (configuration not stated): the Stability result in series [1], in series [7] and in series [8] was “Stable” each time. For the same molecule, the Drug metabolism entry in [19] is on record as “metabolite_detected”; in series [20], “metabolite_detected”; in series [6] it was 15.9%. In addition, the remaining at 1 h, 5 ug/ml in series [4] is 33.7%. In series [5], the half-life at 5 ug/ml came out at 38 min.

The molecule `COc1cc(-c2cc(C)cc(C)c2)cc(C(C)C#Cc2c(C)nc(N)nc2N)c1` (configuration not stated) returned an IC50 in series [21] of 0.5 nM.

Consider `CCc1nc(N)nc(N)c1C#CCc1cc(OC)cc(-c2cc[n+]([O-])cc2)c1`, for which the Drug metabolism result with Liver [13] is on record as “metabolite_detected”.

In the case of `CCc1nc(N)nc(N)c1C#CCc1cc(OC)cc(-c2ccncc2)c1`, the Stability result in series [1], in series [7] and in [8] was “Stable” throughout. The remaining at 1 h, 5 ug/ml in [4] is 0%. Further, in [5], the half-life at 5 ug/ml was < 10 min. For the same molecule, in series [6], the Drug metabolism is given as 6.3%.

Regarding `COc1cc(-c2cc[n+]([O-])cc2)cc(C(C)C#Cc2c(C)nc(N)nc2N)c1` (configuration not stated), the Drug metabolism result with Liver [16] is “metabolite_detected”.

Consider `COc1cc(C(C)C#Cc2c(C)nc(N)nc2N)cc(N2CCNCC2)c1` (configuration not stated), for which the IC50 on Dihydrofolate reductase was 130 nM. In addition, the MIC in the series on Staphylococcus aureus was 91.5 µg/mL (≈ 250 µM). Further, the solubility kinetic in [12] stood at 60 µg/mL (≈ 164 µM).
